Bioassay records deposited in PubChem by several laboratories.
Most compounds without a hit are left out; they make up all but 1.8% or so of the library.
EBNA-1 inhibitor – blocks EBNA-1 binding to DNA. 300,000 tested, 0.34% active. EBNA-1 DNA binding, fluorescence polarization. inhibition, % at 14.8 µM. AID 1950; in the data active = inhibition above about 28%
ZTA DNA inh – blocks Epstein-Barr virus ZTA, an EBNA-1 counter-screen; ZTA-DNA binding, fluorescence polarization; inhibition, % at 11 µM; 320,000 tested, 0.15% active; AID 2234; in the data active = inhibition above about 33%
proCasp3 act – activators of human procaspase-3; P42574; recombinant procaspase-3 D3A, Ac-DEVD-pNA absorbance 405 nm; activation, % at 8.5 µM; 330,000 tested, 0.11% active;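 active = activation above the mean of all tested compounds plus 3 SD, cut at about 21% in these data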;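 also: 0% = DMSO alone and 100% = DMSO wells spiked with extra 5 µM PC-3 D3A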
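Evaluation: percent activation relative to control range; Material: Procaspase-3 D3A mutant, all three cleavage aspartates alanine; Compound: single dose, 8.5 µM nominal compound, 0.8% DMSO; Replication: one well per compound; Signal: absorbance at 405 nm, 0 and 120 min; Schedule: 1 h preincubation plus 2 h reaction at 25 °C.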
Apaf1 inhib – blocks human Apaf-1 apoptosome activity. reconstituted apoptosome caspase-3 activity, DEVD-Rh110 fluorescence. 330,000 tested, 0.71% active. AID 489030. O14727. inhibition, % at 20 µM; active = inhibition of at least 40% at 20 µM;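 also: plate controls were DMSO wells for no effect and DEVD-CHO caspase inhibitor wells for full effect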
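Material: reconstituted apoptosome with Apaf-1, cytochrome c, caspase-9, procaspase-3, dATP. Technique: Rh110 fluorescence intensity. Buffer or medium: pH 7.5 Hepes buffer with CHAPS, BSA, DTT. Times: 30 min plus 50 min, RT.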
GSTO1 inh – blocks human GSTO1 in RBBP9 counter-screen | P78417 | recombinant GSTO1, activity-based probe fluorescence polarization | inhibition, % at 5.96 µM | 300,000 tested, 1.1% active | AID 1974;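 active = inhibition above the campaign mean inhibition plus 3 SD, cut at about 35% in these data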;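 also: 0% = GSTO1-1 with DMSO and 100% = wells lacking GSTO1-1 enzyme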
proCasp7 act – counter-screen for procaspase-3 activators: activators of human procaspase-7; P55210; recombinant procaspase-7, Ac-DEVD-pNA absorbance 405 nm; D23A/D198A/D206A triple mutant, cannot self-cleave; scale: DMSO 0, 5 µM enzyme 100; activation, % at 8.5 µM; 330,000 tested, 0.093% active; AID 463210;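 active = percent activation above the screen-wide mean plus 3 SD, cut at about 25% in these data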
Target sequence (P55210 whole entry D23A/D198A/D206A): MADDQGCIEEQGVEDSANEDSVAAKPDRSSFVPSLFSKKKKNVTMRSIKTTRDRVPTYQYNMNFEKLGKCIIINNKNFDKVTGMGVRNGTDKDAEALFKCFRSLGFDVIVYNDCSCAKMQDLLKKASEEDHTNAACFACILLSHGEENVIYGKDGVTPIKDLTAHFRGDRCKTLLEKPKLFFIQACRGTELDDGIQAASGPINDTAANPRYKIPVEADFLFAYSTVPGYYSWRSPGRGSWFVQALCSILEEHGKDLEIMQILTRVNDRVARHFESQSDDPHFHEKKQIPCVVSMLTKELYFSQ
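System: Procaspase-7 triple mutant (PC-7 D3A); measure: % activation from two-timepoint absorbance difference, scaled to controls; times: 1 h compound preincubation, 2 h substrate cleavage, 25 °C; also added: Ac-DEVD-pNA substrate, 400 µM as added; measured by: Epi-absorbance of released pNA at 405 nm, two timepoints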
* hit, by the source's call; / = no result given; + = active, no number.

SMILES	EBNA-1 inhibitor	ZTA DNA inh	proCasp3 act	Apaf1 inhib	GSTO1 inh	proCasp7 act
CCCCCCCNC(=O)C1(CC2CC(c3ccc(Cl)cc3)=NO2)CCN(C(=O)Cc2ccc(F)cc2)CC1 (configuration not stated)	-2	4	9	17	-1	7
Cc1ccc(-c2csc3nc4c5ccccc5c(NCCCN5CCOCC5)nn4c(=O)c23)cc1	5	-8	17	13	-3	16
CCc1ccc(OCC(=O)OCC(=O)c2ccc3c(c2)NC(=O)CO3)cc1	-3	0	-1	-3	5	0
Cc1ccc(N2CC(C(=O)Nc3nnc(SCC(=O)Nc4nc(C)cs4)s3)CC2=O)cc1 (configuration not stated)	31*	-11	10	-13	-7	6
Cn1nnc(NC(=S)NC(=O)c2cccc3ccccc23)n1	12	8	-17	-12	1	-33
COc1ccc(N2C(=O)CC(Cc3ccc(Br)cc3)C2=O)cc1 (configuration not stated)	-11	0	-6	3	7	8
Cc1ccccc1CSc1nc2ccccc2c(=O)n1C	/	-1	-2	6	/	-6
CN(C)CCCNC(=O)C[C@H]1C[C@H](C(=O)N2CCOCC2)[C@@]2(C)c3[nH]c4ccc(Cl)cc4c3CCN2C1=O	/	/	1	18	/	6
O=C(CSc1nnc(-c2ccccn2)n1Cc1ccco1)c1ccccc1	-14	-16	4	12	0	-1
O=C(c1ccco1)[C@@H]1[C@@H]2C(=O)N(c3ccccc3)C(=O)[C@@H]2C2c3ccccc3C=CN21 (some centres not stated)	-7	-13	1	86*	37*	-5
CC(=O)c1ccc(N2CCN(C(=S)Nc3cccc(Cl)c3)CC2)cc1	56*	-2	-7	-3	1	-3
O=C(COC(=O)c1cccnc1)c1ccc(Cl)c(Cl)c1	-10	5	-1	5	36*	-1
COc1cc([C@@H]2c3cc4c(cc3[C@@H](O)[C@@H](CO)[C@@H]2CO)OCO4)cc(OC)c1O[Si](C)(C)C(C)(C)C	-5	34*	2	27	2	11
CNC[C@H](Cc1ccccc1)NC[C@@H](Cc1cccc2ccccc12)NCCc1ccc(C)cc1	-1	-2	6	48*	6	2
Cc1nn(-c2ccccc2)nc1C(=O)OCC(=O)N1CCC(C)CC1	/	12	9	-10	/	7
COc1ccccc1N1C(=O)c2ccccc2NC1c1ccncc1 (configuration not stated)	-7	-10	0	-2	-9	4
O=C(Nc1ccc(Cl)cc1)c1nc[nH]c1C(=O)N1CCN(c2ccccc2)CC1	/	/	0	21	/	10
CC(C)(C)c1ccc(COn2c(=O)c(-c3ccco3)[n+]([O-])c3ccccc32)cc1	-5	-13	-23	16	43*	-23
O=C(CSc1nnc(-c2ccccn2)n1Cc1ccco1)c1ccc(Cl)cc1	7	12	-14	12	35*	8
CCN(CC(=O)Nc1c(F)cccc1F)C(=O)c1ccc(Cl)c(S(=O)(=O)N2CCCCC2)c1	-14	-3	8	8	-3	4
O=C(O)CCNc1ccc(NCCC(=O)O)c2c1C(=O)c1ccccc1C2=O	128*	158*	-2	-12	18	-3
Cc1ccccc1NC(=O)CSc1nc2scc(C)c2c(=O)[nH]1	4	-16	14	3	-15	-11
Cc1cc(NC(=O)Cn2c(=O)oc3ccccc32)no1	/	-9	0	-3	/	10
Cc1ccnc(NS(=O)(=O)c2ccc(NC(=O)c3ccc([N+](=O)[O-])s3)cc2)n1	-5	-6	-6	-3	37*	0
O=c1oc2c(-c3ccc([N+](=O)[O-])cc3)cc(O)cc2s1	-10	0	-20	6	78*	-34
CC(C)c1ccc(NS(=O)(=O)c2ccc3[nH]cc(C(=O)N4CCC(C(N)=O)CC4)c(=O)c3c2)cc1	-7	-22	-10	8	55*	8
COc1ccc(CNc2ccccc2)cc1Br	-2	-13	-2	18	-7	3
COc1ccc(N2CCCC2)c(NC(=O)COc2ccccc2)c1	2	-9	0	15	2	-13
CCOc1ccc(NC2=C(OC)C(=O)c3ccccc3C2=O)cc1	-1	4	-6	29	40*	-16
Cc1ccc(N2C(=O)CS/C2=C(\C(Cl)=C(Cl)Cl)[N+](=O)[O-])cc1	8	13	-10	-12	54*	-17
